Assays:
[1] = Partition coefficient in octanol to water system; type: physicochemical
[2] = Second order rate constant determined for the reaction of compound with GSH in phosphate buffer at a pH of 7.5
Method in brief: (§1)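 Test compound and GSH reacted in phosphate buffer at 37 °C, pH 7.5 for lines 2 and 3 and pH 8.5 for line 4. Aliquots were taken at set times and quenched into phosphate buffer containing 0.2 mM Ellman's reagent (DTNB). Unreacted GSH was measured by UV absorbance at 412 nm. Second-order rate constant k₂ for nucleophilic GSH addition is given in mM⁻¹ h⁻¹.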

[3] = Second order rate constant was determined for the reaction of compound with GSH in phosphate buffer at a pH of 8.5; method in brief: as §1
[4] = Second order rate constant was determined for the reaction of compound with GSH in phosphate buffer at a pH of 7.5; method in brief: as §1

Po/w [1] | k2 [2] | k2 [3] | k2 [4] | Compound
15 | 3 m M-1 hr-1 | 17 m M-1 hr-1 | – | CC(=O)OC(CC#CCS(=O)(=O)c1ccc([N+](=O)[O-])cc1)Cn1ccnc1[N+](=O)[O-] (stereo not given)
22.2 | – | 0.7 m M-1 hr-1 | 0.2 m M-1 hr-1 | CC(=O)OC(CC#CCS(=O)(=O)c1ccccc1)Cn1ccnc1[N+](=O)[O-] (stereo not given)
– | – | 0.8 m M-1 hr-1 | – | CC(=O)OC(CC#CCSc1ccc([N+](=O)[O-])cc1)Cn1ccnc1[N+](=O)[O-] (stereo not given)
2.2 | – | 8.6 m M-1 hr-1 | 1.1 m M-1 hr-1 | O=C(O)CCC(=O)OC(CC#CCS(=O)(=O)c1ccc([N+](=O)[O-])cc1)Cn1ccnc1[N+](=O)[O-] (stereo not given)

Source: ChEMBL document CHEMBL1146746, “Propargylic sulfones possessing a 2-nitroimidazole function: novel hypoxic-cell radiosensitizers with intracellular non-protein thiol depletion ability” (Bioorg Med Chem Lett, 2004)
